Source: article PMC4869561 (Inflammatory Bowel Diseases, 2016)
Converted amounts (≈) assume the structure as drawn. “Also recorded” adds a separate entry of the source. Like-named read-outs stand apart in the source and are kept apart here.

How the values were obtained:
LPS-stimulated PBMCs = assay: LPS stimulation of PBMCs, IL-8 release; type: cell-based, human; conditions: for inhibition: Homo sapiens, PBMC, read-out: maximum inhibition of IL-8 release
Summary of the method: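 Healthy-donor PBMCs (Lymphoprep) at 1 × 10^6 cells/mL in RPMI 1640 with 10% heat-inactivated FBS and 25 mM HEPES. Preincubated 2 h at 37°C, 5% CO2 with test compound 0.1–1000 ng/mL or DMSO 0.5% v/v. LPS 1 ng/mL then added for 24 h. Supernatant IL-8 measured by ELISA. At least 3 independent experiments.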

[1] = tested on: LPS-stimulated primary human macrophages; assay: LPS activation of monocyte-derived macrophages, IL-8 and TNF-α release; type: cell-based; conditions: for inhibition of IL-8 release / inhibition of TNF-α release: LPS-stimulated macrophages, up to maximum tested 250 ng/mL; for inhibition: Homo sapiens, Macrophage
Summary of the method: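 CD14+ cells taken from human PBMCs by magnetic positive selection. Differentiated 12–14 days in RPMI with 10% FBS and GM-CSF 100 ng/mL. Plated at 2 × 10^5 cells/mL and equilibrated for 2 h. Pretreated 2 h with test compound or DMSO 0.5% v/v, then stimulated with LPS 10 ng/mL for 24 h. Supernatant IL-8 and TNF-α measured by ELISA.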

[2] = tested on: anti-CD3/anti-CD28-stimulated PBMCs; assay: CD3/CD28 stimulation of PBMCs, IL-2 and IFN-γ release; type: cell-based, human; conditions: for efficacy of inhibition of IFN-γ release / efficacy of inhibition of IL-2 release: anti-CD3/anti-CD28-stimulated PBMCs
HT29 cells = assay: IL-1β-stimulated IL-8 production by HT29 cells; type: cell-based, human; conditions: for maximum inhibition of IL-8 secretion, compound alone: IL-1β-stimulated HT29, 0.1-1000 ng/mL, maximum at 1000 ng/mL; for inhibitory effect on IL-8 secretion at 100 ng/mL: IL-1β-stimulated HT29, compound alone
[3] = tested on: myofibroblasts isolated from inflamed UC mucosa; assay: TNF-α-stimulated IL-6 and IL-8 release by UC myofibroblasts; type: cell-based, human; conditions: for maximum inhibition (efficacy) of IL-6 release / maximum inhibition (efficacy) of IL-8 release: UC myofibroblasts, TNF-α-stimulated, 0.01-10 μg/mL; for IC50: 24 h
Summary of the method: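 Myofibroblasts grown from explants of inflamed resected UC mucosa in DMEM with 20% FBS and antibiotics, passaged with trypsin-EDTA and used at passage ≥4. Seeded at 5 × 10^4/well and cultured overnight. Stimulated with TNF-α 20 ng/mL plus DMSO 0.5% v/v or test compound (0.000001–1 or 0.01–10 μg/mL). After 24 h, IL-6 and IL-8 measured by ELISA as percent inhibition versus TNF-α + DMSO; at least 3 independent experiments.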

[4] = tested on: inflamed colonic biopsies from patients with UC; assay: Organ culture of inflamed colonic UC biopsies, cytokine release; type: cell-based, human; conditions: 24 h; for inhibition at 1 µg/mL: Homo sapiens
Summary of the method: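 Inflamed colonic UC biopsies cultured one per well in serum-free HL-1 medium with penicillin/streptomycin at 37°C, 5% CO2. Treated with DMSO 0.5% v/v, test compounds at 1 μg/mL, the three selective inhibitors combined, or one compound at 0.001–1 μg/mL. After 24 h, supernatant IL-1β, IL-6 and IL-8 measured by ELISA. Results given as mean percent inhibition versus DMSO; at least 3 independent experiments.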

[5] = tested on: patients with active Crohn's disease; conditions: cited from earlier work
[6] = Propidium iodide flow cytometry cell viability assay; type: cell-based; conditions: concentrations tested in the cellular assays, data not shown
[7] = tested on: mouse acetic acid-induced colitis; conditions: mouse acetic acid-induced colitis model; cited from earlier work
[8] = tested on: rheumatoid arthritis patients; conditions: phase III trial; cited from earlier work
patients with UC = conditions: oral, clinical trial; cited from earlier work
[9] = read-out: inhibition of IL-8 release
[10] = read-out: inhibition of TNF-α release
[11] = Homo sapiens, read-out: IL-6 (IC50 Value)
[12] = Homo sapiens, read-out: IL-8 (IC50 Value)
[13] = read-out: inhibition of IL-1β release
[14] = read-out: inhibition of IL-6 release

Compound | inhibition of IL-8 release [1] | inhibition of TNF-α release [1] | efficacy of inhibition of IFN-γ release [2] | efficacy of inhibition of IL-2 release [2] | maximum inhibition of IL-8 secretion, compound alone (HT29 cells) | inhibitory effect on IL-8 secretion at 100 ng/mL (HT29 cells) | maximum inhibition (efficacy) of IL-6 release [3] | maximum inhibition (efficacy) of IL-8 release [3] | inhibition (LPS-stimulated PBMCs) | inhibition [1, 9] | inhibition [1, 10] | IC50 [3, 11] | IC50 [3, 12] | inhibition at 1 µg/mL [4, 13] | inhibition at 1 µg/mL [4, 14] | inhibition at 1 µg/mL [4, 9] | also measured
COc1ccc(-c2cc3nccn3c(Nc3ncccc3C(N)=O)n2)cc1OC [BAY-61-3606] | less than 50% | less than 50% | maximal efficacy | weaker inhibition | 17% | Neither dasatinib nor BAY-61-3606 had any significant inhibitory effect | over 90% | over 90% |  |  |  |  |  |  |  |  | potency weaker than TOP1210, IL-8 release (LPS-stimulated PBMCs; LPS-stimulated PBMCs, ratio of IC50 values): ~300 fold; maximum inhibition of IL-8 release (LPS-stimulated PBMCs; LPS-stimulated PBMCs, up to maximum tested 1 μg/mL): 83%; efficacy of inhibition of IFN-γ release ([2]; listed as BAY61-3606): weaker inhibition; potency weaker than TOP1210, IFN-γ release ([2]; ratio of IC50 values): 120 fold
Cc1ccc(-n2nc(C(C)(C)C)cc2NC(=O)Nc2ccc(OCCN3CCOCC3)c3ccccc23)cc1 [BIRB-796] |  |  | inactive; also recorded: little-to-no effect | little-to-no effect |  |  | 70% | 70% | < 50% | < 50% | < 50% | > 1 µg/mL | > 1 µg/mL | 50 to 65% | 50 to 65% | 50 to 65% | serum C-reactive protein ([5]; after 1 week): dose-dependent decrease; clinical efficacy endpoints compared to placebo ([5]; any time point): no clinical efficacy endpoints were reached
Cc1nc(Nc2ncc(C(=O)Nc3c(C)cccc3Cl)s2)cc(N2CCN(CCO)CC2)n1 [Dasatinib] |  |  |  |  |  | Neither dasatinib nor BAY-61-3606 had any significant inhibitory effect |  |  | < 50% | < 50% | 87% | > 1 µg/mL | > 1 µg/mL |  |  |  | inhibition at 10 µg/mL ([3]; Homo sapiens, read-out: inhibition of IL-8 release): ~70%; inhibition of IL-1β release ([4]; inflamed UC biopsies, 1 μg/mL): did not have any significant effect; inhibition of IL-6 release ([4]; inflamed UC biopsies, 1 μg/mL): did not have any significant effect; inhibition of IL-8 release ([4]; inflamed UC biopsies, 1 μg/mL): did not have any significant effect
C#Cc1cc(Nc2nccc(Oc3ccc(NC(=O)Nc4cc(C(C)(C)C)nn4-c4ccc(C)cc4)c4ccccc34)n2)cc(C(=O)NCCOCCOCCOC)c1 [TOP1210, 3-((4-((4-(3-(3-(tert-butyl)-1-(p-tolyl)-1H-pyrazol-5-yl)ureido)naphthalen-1 yl)oxy)pyrimidin-2-yl)amino)-5-ethynyl-N-(2-(2-(2-methoxyethoxy)ethoxy)ethyl)benzamide] | maximal inhibition | maximal inhibition | maximal inhibition |  | maximal efficacy |  |  |  | 100% |  |  | 0.0022 µg/mL (≈ 0.00276 µM) | 0.0021 µg/mL (≈ 0.00264 µM) | 80 to 90% | 80 to 90% | 80 to 90% | potency weaker than dasatinib, IL-2 release ([2]; ratio vs dasatinib): approximately 15 fold; potency weaker as inhibitor of IL-2 release compared with IFN-γ release ([2]; same compound, IL-2 vs IFN-γ): 18 fold; cell viability (propidium iodide, flow cytometry) [6]: not to effect cell viability
COc1cc(Nc2ncc(F)c(Nc3ccc4c(n3)N(COP(=O)(O)O)C(=O)C(C)(C)O4)n2)cc(OC)c1OC [fostamatinib] |  |  |  |  |  |  |  |  |  |  |  |  |  |  |  |  | mucosal damage [7]: decrease mucosal damage; efficacy in rheumatoid arthritis [8]: limited efficacy
C[C@@H]1CCN(C(=O)CC#N)C[C@@H]1N(C)c1ncnc2[nH]ccc12 [tofacitinib] |  |  |  |  |  |  |  |  |  |  |  |  |  |  |  |  | efficacy in UC (patients with UC): effective
